# Published values collected from several papers.
# Lines come from different studies, so protocols differ.
# Organism: Escherichia coli
# Observed: microbial growth
Compound,assay,test system,conditions,MIC
CCOc1ccc(-c2nc3ccccc3n2Cc2ccccc2)cc1,broth dilution,ATCC25922,,64 µg/mL
N=C(N)c1ccc(OCc2cc(Br)cc(COc3ccc(C(=N)N)cc3)c2)cc1,,BW25113,,> 100 µg/mL
CC(=O)Nc1ccc(C(=O)Nc2ccc(C(=O)N[C@@H](CC(N)=O)C(=O)Nc3ccc(C(=O)Nc4ccc(C(=O)Nc5ccc(C(=O)O)cc5)c(O)c4OC(C)C)cc3)cc2)cc1,,DSM1116,,16 µg/mL
CCCCCCC#Cc1cncc(-c2nnc(SCc3ccc([N+](=O)[O-])cc3)n2C)c1,,,,≥ 20 µg/mL
N=C(N)c1ccc(OCCCCCOc2ccc(C(=N)N)cc2)cc1,broth dilution,ATCC25922,,200 µg/mL
Cc1ccc(C)n1-c1ccc(-c2nnc(-c3cccc([N+](=O)[O-])c3)[nH]2)cc1,broth dilution,ATCC10536,18 h,250 µg/mL
Oc1ccc(Br)cc1-c1nc2ccccc2[nH]1,broth dilution,ATCC25922,,64 µg/mL
CC(C)Oc1c(NC(=O)c2ccc(NC(=O)[C@H](CC(N)=O)NC(=O)c3ccc(NC(=O)c4ccc(C5(C(F)(F)F)N=N5)cc4)cc3)cc2)ccc(C(=O)Nc2ccc(C(=O)O)cc2)c1O,,DSM1116,,16 µg/mL
N=C(N)c1cccc(OCc2ccccc2COc2cccc(C(=N)N)c2)c1,,BW25113,,> 200 µg/mL
Fc1ccc(NCc2ccc(Oc3ccccn3)cc2)cc1,,,,> 12.5 µg/mL
Cc1c(CN(C)C(=O)/C=C/c2cnc3c(c2)CC(CCN)C(=O)N3)oc2ccccc12.Cl (stereo not drawn),broth dilution,MG1655,clinical isolate,8 µg/mL
CCCCCCC/C=C/C(=O)N1C(=O)/C(=C(\O)C2CCNCC2)C(=O)C1CC(C)C (stereo not drawn),,"K12, K12",,25 µg/mL
N=C(N)c1ccc(OCCCCCCCCCOc2ccc(C(=N)N)cc2)cc1,,BW25113,,50 µg/mL
CCCCCCC/C=C/C(=O)N1C(=O)/C(=C(\O)c2ccc(OCOCCOC)cc2)C(=O)C1CC(C)C (stereo not drawn),,"K12, K12",,> 200 µg/mL
CNC(C)C1CCC(N)C(OC2C(N)CC(N)C(OC3OCC(C)(O)C(NC)C3O)C2O)O1 (stereo not drawn),broth dilution,ATCC25922,,0.5 µg/mL
NC1CCc2c1[nH]c1ccc(Cl)c(Cl)c21 (stereo not drawn),broth dilution,ATCC25922,,16 µg/mL
CNC(=O)c1cc(Oc2ccc(NC(=O)Nc3ccc(Cl)c(C(F)(F)F)c3)cc2)ccn1,,CFT073,,> 100 µM
CCCCCCC/C=C/C(=O)N1C(=O)/C(=C(\O)CCCC)C(=O)C1CC(C)C (stereo not drawn),,"K12, K12",,> 200 µg/mL
Clc1cccc(NCc2ccc(Oc3ccccn3)cc2)c1,,,,> 25 µg/mL
N=C(N)c1ccccc1OCc1ccc(COc2ccccc2C(=N)N)cc1,broth dilution,BW25113,,> 200 µg/mL
CCCCCCC#Cc1cncc(-c2nnc(SCc3ccc([N+](=O)[O-])o3)n2C)c1,,,,≥ 20 µg/mL
CCCCCC(=O)Oc1c(C)c(O)c(C(=O)/C=C/c2ccccc2)c(OC)c1C,broth dilution,ATCC25922,,5000 µg/mL
CC(C)Oc1c(NC(=O)c2ccc(NC(=O)[C@H](CC(N)=O)NC(=O)c3ccc(NC(=O)c4ccc(C#N)cc4)cc3)cc2)ccc(C(=O)Nc2cccc(C(=O)O)c2)c1O,,DSM1116,,0.5 µg/mL
N=C(N)c1ccc(OCc2ccc(-c3ccccc3)cc2COc2ccc(C(=N)N)cc2)cc1,broth dilution,ATCC25922,,200 µg/mL
COc1ccc(-c2nc3ccccc3[nH]2)cc1O,broth dilution,ATCC25922,,256 µg/mL
CCn1cc(C(=O)O)c(=O)c2cc(F)c(N3CCNCC3)cc21,broth dilution,ATCC10536,18 h,≤ 1 µg/mL
CNc1cccc2cc(C(=O)NCc3ccc(C(=O)O)cc3)c(=O)[nH]c12,broth dilution,ATCC25922,,> 64 µg/mL
CCCC(=O)Oc1c(C)c(O)c(C(=O)/C=C/c2ccccc2)c(OC)c1C,broth dilution,ATCC25922,,5000 µg/mL
CC(C)Oc1c(NC(=O)c2ccc(NC(=O)[C@H](CC(N)=O)NC(=O)c3cccc(-c4cccc(C#N)c4)c3)cc2)ccc(C(=O)Nc2ccc(C(=O)O)cc2)c1O,,DSM1116,,> 64 µg/mL
N=C(N)c1ccc(OCc2cccc(COc3ccc(C(=N)N)cc3)c2)cc1,broth dilution,W3110,,100 µg/mL
COc1cc(Cc2cnc(N)nc2N)cc(OC)c1OC,,,,~0.2 µM
C[C@H](CCC(=O)NCCCNCCCCNCCCN)[C@H]1CCC2=C3CC[C@@H]4C[C@H](O)CC[C@]4(C)[C@H]3C[C@H](O)[C@@]21C,broth dilution,MG1655,20 h,64 µg/mL
O=C(O)c1cn(C2CC2)c2cc(N3CCNCC3)c(F)cc2c1=O,,,,1.6 µg/mL
CC(C)Oc1c(NC(=O)c2ccc(NC(=O)[C@H](CC(N)=O)NC(=O)c3ccc(NC(=O)C(C)Sc4ccc(C#N)cc4)cc3)cc2)ccc(C(=O)Nc2ccc(C(=O)O)cc2)c1O (stereo partly drawn),,DSM1116,,0.25 µg/mL
Cc1ccc2nc(-c3ccc(Cl)cc3)n(Cc3ccccc3Cl)c2c1,broth dilution,ATCC25922,,64 µg/mL
CC(C)Oc1c(N)ccc(C(=O)Nc2ccc(C(=O)N[C@@H](CC(N)=O)C(=O)Nc3ccc(C(=O)Nc4ccc(C(=O)Nc5ccc(C(=O)O)cc5)c(O)c4OC(C)C)cc3)cc2)c1O,,DSM1116,,2 µg/mL
N=C(N)c1ccc(OCc2cc(COc3ccc(C(=N)N)cc3)cc(-c3ccccc3)c2)cc1,broth dilution,ATCC25922,,100 µg/mL
C[C@@H](O)[C@H]1C(=O)N2C(C(=O)O)=C(S[C@@H]3CN[C@H](C(=O)N(C)C)C3)[C@H](C)[C@H]12,broth dilution,ATCC25922,,≤ 0.125 µg/mL
Cc1ccc(C)n1-c1ccc(-c2n[nH]c(=S)[nH]2)cc1,broth dilution,ATCC10536,18 h,8 µg/mL
CC(C)Oc1c(NC(=O)c2ccc(NC(=O)[C@H](CC(N)=O)NC(=O)c3ccc(NC(=O)c4ccc(C#N)cc4)cc3)cc2)ccc(C(=O)Nc2ccc(C(=O)O)cc2)c1O,,DSM1116,,0.5 µg/mL
O=C(CCCCCC[P+](c1ccccc1)(c1ccccc1)c1ccccc1)Nc1ccc(O)c(O)c1.[Br-],broth dilution,ATCC25922,18 h,> 32 µg/mL
Clc1ccc(Cn2c(-c3ccc(Cl)cc3)nc3ccccc32)cc1,broth dilution,ATCC25922,,16 µg/mL
CC1=NN(CNc2c(O)c(S(=O)(=O)O)cc3ccccc23)C(=O)C1=NNn1c(-c2ccccc2)nc2ccccc2c1=O,broth dilution,,24 h,41.8 µM
O=C(CCc1cc(O)c(O)c(O)c1)NCCCCCCCC[P+](c1ccccc1)(c1ccccc1)c1ccccc1.[Br-],broth dilution,ATCC25922,18 h,> 32 µg/mL
CC(C)Oc1c(NC(=O)c2ccc(NC(=O)[C@H](CC(N)=O)NC(=O)c3ccc(NC(=O)c4ccc([N+](=O)[O-])c5cccnc45)cc3)cc2)ccc(C(=O)Nc2ccc(C(=O)O)cc2)c1O,,DSM1116,,0.25 µg/mL
COc1cccc(-c2nc3ccccc3[nH]2)c1,broth dilution,ATCC25922,,256 µg/mL
O=C1NN=C(N=Cc2ccc(O)c(O)c2)C1=NNn1c(-c2ccccc2)nc2ccccc2c1=O,broth dilution,,24 h,53.5 µM
CSc1ccc(-c2nc3ccc(C)cc3n2Cc2ccccc2)cc1,broth dilution,ATCC25922,,128 µg/mL
CCOc1ccc(-c2nc3cc(-c4nc5cc(N6CCN(C)CC6)ccc5[nH]4)ccc3[nH]2)cc1,broth dilution,25922,24 h,8 to 16 µg/mL
NC1CCCCc2c1[nH]c1ccc(Br)cc21 (stereo not drawn),broth dilution,ATCC25922,,16 µg/mL
C=CCOc1c(C)c(O)c(C(=O)/C=C/c2ccccc2)c(OC)c1C,broth dilution,ATCC25922,,5000 µg/mL
Cc1ccc2nc(-c3ccc(Cl)c(Cl)c3)[nH]c2c1,broth dilution,ATCC25922,,32 µg/mL
O=C(CCCCCCCCCC[P+](c1ccccc1)(c1ccccc1)c1ccccc1)Nc1ccc(O)c(O)c1.[Br-],broth dilution,ATCC25922,18 h,> 32 µg/mL
O=[N+]([O-])c1ccc(-c2nc3cccc(O)c3[nH]2)o1,broth dilution,ATTC25922,,2 µg/mL
